Source: ChEMBL document CHEMBL1141214, “Use of structure-based drug design approaches to obtain novel anthranilic acid acyl carrier protein synthase inhibitors” (J Med Chem, 2005)
In brackets after ≈: the same amount, converted by molar mass. Several values for one entry are separate records, joined by “and”; a condition that tells them apart may be missing. Equal entries are not always repeated.

Assays:
Enterococcus faecalis = assay: Inhibitory activity against vancomycin-resistant Enterococcus faecalis VRE; format: functional
Method in brief: (§1)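 Broth microdilution per NCCLS in Mueller-Hinton II broth; serial compound dilutions inoculated to 10⁵ CFU/mL, incubated 18–22 h at 35 °C in ambient air. MIC taken as lowest concentration completely inhibiting visible growth (unaided eye).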

Streptococcus pneumoniae = assay: Inhibitory activity against penicillin-resistant Streptococcus pneumoniae penR; format: functional; method in brief: as §1
Staphylococcus aureus = assay: Inhibitory activity against methicillin-resistant Staphylococcus aureus MRSA; format: functional; method in brief: as §1
Candida albicans = assay: Inhibitory activity against Candida albicans; format: functional
Method in brief: (§2)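 Broth microdilution per NCCLS in Mueller-Hinton II broth; serial dilutions in microtiter wells, inoculum 10⁵ CFU/mL, 100 μL final. Incubated 18–22 h at 35 °C in ambient air. MIC taken as lowest concentration giving complete visible growth inhibition by unaided eye.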

[1] = target: T1, Holo-[acyl-carrier-protein] synthase (Bacillus subtilis (strain 168), UniProt P96618); assay: Inhibitory activity against Bacillus subtilis AcpS by HTRF assay
T1 sequence (P96618 whole entry): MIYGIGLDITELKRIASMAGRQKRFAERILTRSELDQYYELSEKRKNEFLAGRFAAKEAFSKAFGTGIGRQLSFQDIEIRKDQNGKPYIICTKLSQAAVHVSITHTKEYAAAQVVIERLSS

Escherichia coli = assay: Inhibitory activity against Escherichia coli; format: functional; method in brief: as §2
Bacillus subtilis = assay: Inhibitory activity against Bacillus subtilis 168; format: functional; method in brief: as §2

`CSC(Cc1ccc(Cl)cc1)C(=O)Nc1ccc(Cl)cc1C(=O)O` (configuration not stated) gave an MIC (Enterococcus faecalis) of 128 mg/L (≈ 333 µM), an MIC (Streptococcus pneumoniae) of 64 mg/L (≈ 167 µM) and an MIC (Staphylococcus aureus) of 64 mg/L (≈ 167 µM). For the same molecule, the MIC (Candida albicans) was greater than 128 mg/L, the IC50 [1] was 1.43 µM and 1.4 µM and the MIC (Escherichia coli) was greater than 128 mg/L. For the same molecule, the MIC (Bacillus subtilis) was 64 mg/L (≈ 167 µM).

With `C/C(=C\c1ccc(Cl)cc1)C(=O)Nc1cc(Cl)ccc1C(=O)O` the MIC (Enterococcus faecalis) was 64 mg/L (≈ 183 µM), the MIC (Streptococcus pneumoniae) was 32 mg/L (≈ 91.4 µM) and the MIC (Staphylococcus aureus) was 32 mg/L (≈ 91.4 µM). It also gave an MIC (Candida albicans) greater than 128 mg/L, an IC50 [1] of 32.3 µM and an MIC (Escherichia coli) greater than 128 mg/L. It also gave an MIC (Bacillus subtilis) of 32 mg/L (≈ 91.4 µM).

`NS(=O)(=O)c1cc(C(=O)O)c(NCc2ccco2)cc1Cl` [FUROSEMIDE] was tested, and the IC50 [1] was 12.7 µM.

For `O=C(O)c1cc(Cl)ccc1NC(=O)c1cccc2c1-c1ccccc1C2=O`, the IC50 [1] was 0.821 µM and 0.82 µM.

With `CC(Cc1ccccc1)C(=O)Nc1ccc(Cl)cc1C(=O)O` (configuration not stated) the IC50 [1] was 2.83 µM and 2.8 µM.
